How the values were obtained:
[1] = molecular target: Somatostatin receptor type 2 (Homo sapiens, UniProt P30874); assay: Inhibition of 125I-[Leu8,D-Trp22,Tyr25]SRIF-28 binding to human somatostatin receptor type 2
Summary of the method: (§1)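 Human sst2 or sst3 receptor stably expressed in CCL39 cells. 20 µm cryostat sections of cell membrane pellets were used for autoradiographic binding. IC50 (nM) came from competitive displacement. Values are mean ± SEM when N ≥ 3; otherwise mean with single values.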

[2] = molecular target: Somatostatin receptor type 5 (Homo sapiens, UniProt P35346); assay: Inhibition of 125I-[Leu8,D-Trp22,Tyr25]SRIF-28 binding to human somatostatin receptor type 5
Summary of the method: (§2)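 Human sst1 or sst5 receptor stably expressed in CHO-K1 cells. 20 µm cryostat sections of cell membrane pellets were used for receptor autoradiography. IC50 (nM) came from competitive radioligand displacement. Values are mean ± SEM when N ≥ 3; otherwise mean with single values.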

[3] = molecular target: Somatostatin receptor type 1 (Homo sapiens, UniProt P30872); assay: Inhibition of 125I-[Leu8,D-Trp22,Tyr25]SRIF-28 binding to human somatostatin receptor type 1; summary of the method: as §2
[4] = molecular target: Somatostatin receptor type 3 (Homo sapiens, UniProt P32745); assay: Inhibition of 125I-[Leu8,D-Trp22,Tyr25]SRIF-28 binding to human somatostatin receptor type 3; summary of the method: as §1
[5] = molecular target: Somatostatin receptor type 4 (Homo sapiens, UniProt P31391); assay: Inhibition of 125I-[Leu8,D-Trp22,Tyr25]SRIF-28 binding to human somatostatin receptor type 4
Somatostatin receptor type 4, sequence (P31391 whole entry): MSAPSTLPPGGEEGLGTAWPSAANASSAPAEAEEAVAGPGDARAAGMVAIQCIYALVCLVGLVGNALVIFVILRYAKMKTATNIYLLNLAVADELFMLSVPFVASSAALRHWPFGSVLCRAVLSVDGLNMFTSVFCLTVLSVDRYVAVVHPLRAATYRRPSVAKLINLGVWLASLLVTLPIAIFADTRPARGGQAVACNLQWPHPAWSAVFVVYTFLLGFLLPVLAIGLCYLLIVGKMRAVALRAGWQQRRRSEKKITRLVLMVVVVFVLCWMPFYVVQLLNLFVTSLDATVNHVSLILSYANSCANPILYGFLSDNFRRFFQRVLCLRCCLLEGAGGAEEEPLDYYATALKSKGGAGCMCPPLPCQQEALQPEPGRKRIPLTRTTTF

Somatostatin receptor type 1, sequence (P30872 whole entry): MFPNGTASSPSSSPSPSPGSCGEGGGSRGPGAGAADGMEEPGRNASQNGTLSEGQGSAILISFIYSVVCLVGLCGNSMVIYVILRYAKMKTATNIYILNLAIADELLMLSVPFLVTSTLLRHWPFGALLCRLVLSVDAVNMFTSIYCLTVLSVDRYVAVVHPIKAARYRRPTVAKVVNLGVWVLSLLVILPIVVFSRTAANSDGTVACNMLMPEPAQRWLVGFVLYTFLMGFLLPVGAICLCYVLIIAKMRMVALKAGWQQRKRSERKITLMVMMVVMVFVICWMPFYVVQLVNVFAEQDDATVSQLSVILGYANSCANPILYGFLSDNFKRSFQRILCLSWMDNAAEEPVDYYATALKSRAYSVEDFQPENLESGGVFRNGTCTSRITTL
Somatostatin receptor type 3, sequence (P32745 whole entry): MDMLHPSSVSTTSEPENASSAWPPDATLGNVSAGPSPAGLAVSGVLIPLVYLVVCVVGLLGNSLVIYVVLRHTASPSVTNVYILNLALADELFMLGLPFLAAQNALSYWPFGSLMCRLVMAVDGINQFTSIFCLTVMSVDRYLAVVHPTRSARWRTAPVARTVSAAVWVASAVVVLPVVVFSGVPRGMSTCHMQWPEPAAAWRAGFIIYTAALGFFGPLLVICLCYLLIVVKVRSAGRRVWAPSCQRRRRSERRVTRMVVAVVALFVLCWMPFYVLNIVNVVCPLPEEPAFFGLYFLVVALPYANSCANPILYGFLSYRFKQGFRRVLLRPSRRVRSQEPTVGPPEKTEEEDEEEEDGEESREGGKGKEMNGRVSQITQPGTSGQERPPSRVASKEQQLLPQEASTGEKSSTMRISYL
Somatostatin receptor type 2, sequence (P30874 whole entry): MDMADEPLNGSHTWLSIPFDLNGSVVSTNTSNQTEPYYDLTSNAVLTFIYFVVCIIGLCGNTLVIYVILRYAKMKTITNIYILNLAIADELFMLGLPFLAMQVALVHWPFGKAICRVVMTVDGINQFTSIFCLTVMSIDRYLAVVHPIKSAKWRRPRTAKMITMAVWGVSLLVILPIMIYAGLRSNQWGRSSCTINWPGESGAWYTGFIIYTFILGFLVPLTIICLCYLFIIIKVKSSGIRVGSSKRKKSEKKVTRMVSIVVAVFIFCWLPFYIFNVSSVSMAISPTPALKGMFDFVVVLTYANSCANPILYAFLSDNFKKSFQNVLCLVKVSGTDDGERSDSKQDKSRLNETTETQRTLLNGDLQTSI
Somatostatin receptor type 5, sequence (P35346 whole entry): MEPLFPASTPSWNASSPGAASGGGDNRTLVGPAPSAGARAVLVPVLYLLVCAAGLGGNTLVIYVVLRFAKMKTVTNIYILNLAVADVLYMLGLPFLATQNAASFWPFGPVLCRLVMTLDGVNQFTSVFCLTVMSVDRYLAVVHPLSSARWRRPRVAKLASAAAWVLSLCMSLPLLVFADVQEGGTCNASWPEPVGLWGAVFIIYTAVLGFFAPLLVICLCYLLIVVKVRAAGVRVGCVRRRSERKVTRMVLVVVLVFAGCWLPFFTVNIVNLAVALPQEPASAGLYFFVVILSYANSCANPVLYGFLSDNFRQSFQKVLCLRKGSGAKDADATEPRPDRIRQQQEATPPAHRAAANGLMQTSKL

Compound | IC50 [1] [nM] | IC50 [2] [nM] | IC50 [3] [nM] | IC50 [4] [nM] | IC50 [5] [nM]
CC(C)NCc1ccc(C[C@@H]2NC(=O)[C@@H](Cc3c[nH]c4ccccc34)NC(=O)[C@H](Cc3ccccc3)NC(=O)[C@@H]3CCC(=O)NCCCC[C@H](NC(=O)[C@H]([C@@H](C)O)NC2=O)C(=O)N[C@@H]([C@@H](C)O)C(=O)N[C@@H](CO)C(=O)N[C@H](C(=O)O)CSSC[C@H](NC(=O)[C@@H](N)Cc2ccc(O)cc2)C(=O)N[C@@H](CCCCN)C(=O)N3)cc1 | > 1000 | > 1000 | > 1000 | > 1000 | > 1000
CC(C)NCc1ccc(C[C@@H]2NC(=O)[C@@H](Cc3c[nH]c4ccccc34)NC(=O)[C@H]3CCC(=O)NCC[C@H](NC(=O)[C@H]([C@@H](C)O)NC2=O)C(=O)N[C@@H]([C@@H](C)O)C(=O)N[C@@H](CO)C(=O)N[C@H](C(=O)O)CSSC[C@H](NC(=O)[C@@H](N)Cc2ccc(O)cc2)C(=O)N[C@@H](CCCCN)C(=O)N[C@@H](Cc2ccccc2)C(=O)N3)cc1 | > 1000 | > 1000 | > 1000 | > 1000 | > 1000
CC(C)NCc1ccc(C[C@@H]2NC(=O)[C@@H](Cc3c[nH]c4ccccc34)NC(=O)[C@H](Cc3ccccc3)NC(=O)[C@@H]3CC(=O)NC[C@H](NC(=O)[C@H](Cc4ccccc4)NC(=O)[C@H]([C@@H](C)O)NC2=O)C(=O)N[C@@H](CO)C(=O)N[C@H](C(=O)O)CSSC[C@H](NC(=O)[C@@H](N)Cc2ccc(O)cc2)C(=O)N[C@@H](CCCCN)C(=O)N3)cc1 | > 1000 | > 1000 | > 1000 | > 1000 | > 1000
CC(C)NCc1ccc(C[C@@H]2NC(=O)[C@@H](Cc3c[nH]c4ccccc34)NC(=O)[C@H](Cc3ccccc3)NC(=O)[C@@H]3CCC(=O)NCC[C@H](NC(=O)[C@H](Cc4ccccc4)NC(=O)[C@H]([C@@H](C)O)NC2=O)C(=O)N[C@@H](CO)C(=O)N[C@H](C(=O)O)CSSC[C@H](NC(=O)[C@@H](N)Cc2ccc(O)cc2)C(=O)N[C@@H](CCCCN)C(=O)N3)cc1 | > 1000 | > 1000 | 104 | > 1000 | > 1000
CC(C)NCc1ccc(C[C@@H]2NC(=O)[C@@H](Cc3c[nH]c4ccccc34)NC(=O)[C@@H]3CCC(=O)NCCCC[C@H](NC(=O)[C@H]([C@@H](C)O)NC2=O)C(=O)N[C@@H]([C@@H](C)O)C(=O)N[C@@H](CO)C(=O)N[C@H](C(=O)O)CSSC[C@H](NC(=O)[C@@H](N)Cc2ccc(O)cc2)C(=O)N[C@@H](CCCCN)C(=O)N[C@@H](Cc2ccccc2)C(=O)N3)cc1 | > 1000 | > 1000 | > 1000 | > 1000 | > 1000
CC(C)NCc1ccc(C[C@@H]2NC(=O)[C@@H](Cc3c[nH]c4ccccc34)NC(=O)[C@@H]3CC(=O)NC[C@H](NC(=O)[C@H](Cc4ccccc4)NC(=O)[C@H]([C@@H](C)O)NC2=O)C(=O)N[C@@H](CO)C(=O)N[C@H](C(=O)O)CSSC[C@H](NC(=O)[C@@H](N)Cc2ccc(O)cc2)C(=O)N[C@@H](CCCCN)C(=O)N[C@@H](Cc2ccccc2)C(=O)N3)cc1 | > 1000 | > 1000 | > 1000 | > 1000 | > 1000
CC(C)NCc1ccc(C[C@@H]2NC(=O)[C@@H](Cc3c[nH]c4ccccc34)NC(=O)[C@H]3CCC(=O)NCC[C@@H](NC(=O)[C@H]([C@@H](C)O)NC2=O)C(=O)N[C@@H]([C@@H](C)O)C(=O)N[C@@H](CO)C(=O)N[C@H](C(=O)O)CSSC[C@H](NC(=O)[C@@H](N)Cc2ccc(O)cc2)C(=O)N[C@@H](CCCCN)C(=O)N[C@@H](Cc2ccccc2)C(=O)N3)cc1 | > 1000 | > 1000 | > 1000 | > 1000 | > 1000
CC(C)NCc1ccc(C[C@@H]2NC(=O)[C@@H](Cc3c[nH]c4ccccc34)NC(=O)[C@@H]3CCC(=O)NCC[C@H](NC(=O)[C@H](Cc4ccccc4)NC(=O)[C@H]([C@@H](C)O)NC2=O)C(=O)N[C@@H](CO)C(=O)N[C@H](C(=O)O)CSSC[C@H](NC(=O)[C@@H](N)Cc2ccc(O)cc2)C(=O)N[C@@H](CCCCN)C(=O)N[C@@H](Cc2ccccc2)C(=O)N3)cc1 | > 1000 | > 1000 | 241 | > 1000 | > 1000
CC(C)NCc1ccc(C[C@@H]2NC(=O)[C@@H](Cc3c[nH]c4ccccc34)NC(=O)[C@@H]3CCC(=O)NCCCCC[C@H](NC(=O)[C@H](Cc4ccccc4)NC(=O)[C@H]([C@@H](C)O)NC2=O)C(=O)N[C@@H](CO)C(=O)N[C@H](C(=O)O)CSSC[C@H](NC(=O)[C@@H](N)Cc2ccc(O)cc2)C(=O)N[C@@H](CCCCN)C(=O)N[C@@H](Cc2ccccc2)C(=O)N3)cc1 | > 1000 | > 1000 | 94 | > 1000 | > 1000
CC(C)NCc1ccc(C[C@@H]2NC(=O)[C@@H](Cc3c[nH]c4ccccc34)NC(=O)[C@H](Cc3ccccc3)NC(=O)[C@@H]3CCC(=O)NCC[C@H](NC(=O)[C@H]([C@@H](C)O)NC2=O)C(=O)N[C@@H]([C@@H](C)O)C(=O)N[C@@H](CO)C(=O)N[C@H](C(=O)O)CSSC[C@H](NC(=O)[C@@H](N)Cc2ccc(O)cc2)C(=O)N[C@@H](CCCCN)C(=O)N3)cc1 | > 1000 | > 1000 | 597 | > 1000 | > 1000
CC(C)NCc1ccc(C[C@@H]2NC(=O)[C@@H](Cc3c[nH]c4ccccc34)NC(=O)[C@@H]3CCC(=O)NCCCCCC[C@H](NC(=O)[C@H](Cc4ccccc4)NC(=O)[C@H]([C@@H](C)O)NC2=O)C(=O)N[C@@H](CO)C(=O)N[C@H](C(=O)O)CSSC[C@H](NC(=O)[C@@H](N)Cc2ccc(O)cc2)C(=O)N[C@@H](CCCCN)C(=O)N[C@@H](Cc2ccccc2)C(=O)N3)cc1 | > 1000 | > 1000 | 16 | > 1000 | > 1000
CC(C)NCc1ccc(C[C@@H]2NC(=O)[C@@H](Cc3c[nH]c4ccccc34)NC(=O)[C@@H]3CCC(=O)NCCCC[C@H](NC(=O)[C@H](Cc4ccccc4)NC(=O)[C@H]([C@@H](C)O)NC2=O)C(=O)N[C@@H](CO)C(=O)N[C@H](C(=O)O)CSSC[C@H](NC(=O)[C@@H](N)Cc2ccc(O)cc2)C(=O)N[C@@H](CCCCN)C(=O)N[C@@H](Cc2ccccc2)C(=O)N3)cc1 | > 1000 | > 1000 | 53 | > 1000 | > 1000
CC(C)NCc1ccc(C[C@@H]2NC(=O)[C@@H](Cc3c[nH]c4ccccc34)NC(=O)[C@H](Cc3ccccc3)NC(=O)[C@H]3CCC(=O)NCC[C@@H](NC(=O)[C@H]([C@@H](C)O)NC2=O)C(=O)N[C@@H]([C@@H](C)O)C(=O)N[C@@H](CO)C(=O)N[C@H](C(=O)O)CSSC[C@H](NC(=O)[C@@H](N)Cc2ccc(O)cc2)C(=O)N[C@@H](CCCCN)C(=O)N3)cc1 | > 1000 | > 1000 | > 1000 | > 1000 | > 1000
NCCCC[C@@H]1NC(=O)[C@@H](Cc2c[nH]c3ccccc23)NC(=O)[C@H](Cc2ccccc2)NC(=O)[C@H](Cc2ccccc2)NC(=O)[C@@H](N)CSSC[C@@H](C(=O)O)NC(=O)[C@H](Cc2ccccc2)NC1=O | > 1000 | > 1000 | > 1000 | 905 | 786
CC(C)NCc1ccc(C[C@@H]2NC(=O)[C@@H](Cc3c[nH]c4ccccc34)NC(=O)[C@@H]3CC(=O)NCCC[C@H](NC(=O)[C@H](Cc4ccccc4)NC(=O)[C@H]([C@@H](C)O)NC2=O)C(=O)N[C@@H](CO)C(=O)N[C@H](C(=O)O)CSSC[C@H](NC(=O)[C@@H](N)Cc2ccc(O)cc2)C(=O)N[C@@H](CCCCN)C(=O)N[C@@H](Cc2ccccc2)C(=O)N3)cc1 | > 1000 | > 1000 | > 1000 | > 1000 | > 1000
CC(C)NCc1ccc(C[C@@H]2NC(=O)[C@@H](Cc3c[nH]c4ccccc34)NC(=O)[C@@H]3CCC(=O)NCC[C@H](NC(=O)[C@H]([C@@H](C)O)NC2=O)C(=O)N[C@@H]([C@@H](C)O)C(=O)N[C@@H](CO)C(=O)N[C@H](C(=O)O)CSSC[C@H](NC(=O)[C@@H](N)Cc2ccc(O)cc2)C(=O)N[C@@H](CCCCN)C(=O)N[C@@H](Cc2ccccc2)C(=O)N3)cc1 | > 1000 | > 1000 | > 1000 | > 1000 | > 1000
CC(C)NCc1ccc(C[C@@H]2NC(=O)[C@@H](Cc3c[nH]c4ccccc34)NC(=O)[C@H](Cc3ccccc3)NC(=O)[C@@H]3CCC(=O)NCCCC[C@H](NC(=O)[C@H](Cc4ccccc4)NC(=O)[C@H]([C@@H](C)O)NC2=O)C(=O)N[C@@H](CO)C(=O)N[C@H](C(=O)O)CSSC[C@H](NC(=O)[C@@H](N)Cc2ccc(O)cc2)C(=O)N[C@@H](CCCCN)C(=O)N3)cc1 | > 1000 | > 1000 | 208 | > 1000 | > 1000
CC(C)NCc1ccc(C[C@@H]2NC(=O)[C@@H](Cc3c[nH]c4ccccc34)NC(=O)[C@@H]3CCC(=O)NCCC[C@H](NC(=O)[C@H](Cc4ccccc4)NC(=O)[C@H]([C@@H](C)O)NC2=O)C(=O)N[C@@H](CO)C(=O)N[C@H](C(=O)O)CSSC[C@H](NC(=O)[C@@H](N)Cc2ccc(O)cc2)C(=O)N[C@@H](CCCCN)C(=O)N[C@@H](Cc2ccccc2)C(=O)N3)cc1 | > 1000 | > 1000 | 554 | > 1000 | > 1000

Reference: ChEMBL document CHEMBL1141179 (J Med Chem, 2005)
